Experimental data from ChEMBL document CHEMBL1138512, “A class of 2,4-bisanilinopyrimidine Aurora A inhibitors with unusually high selectivity against Aurora B” (J Med Chem, 2009).

Key:
Aurora kinase A [1] = molecular target: T1, Aurora kinase A (Homo sapiens, UniProt O14965); experiment: Inhibition of N-terminal flag-tagged Aurora A expressed in Escherichia coli BL21-DE3 by ELISA
T1 sequence (O14965 whole entry): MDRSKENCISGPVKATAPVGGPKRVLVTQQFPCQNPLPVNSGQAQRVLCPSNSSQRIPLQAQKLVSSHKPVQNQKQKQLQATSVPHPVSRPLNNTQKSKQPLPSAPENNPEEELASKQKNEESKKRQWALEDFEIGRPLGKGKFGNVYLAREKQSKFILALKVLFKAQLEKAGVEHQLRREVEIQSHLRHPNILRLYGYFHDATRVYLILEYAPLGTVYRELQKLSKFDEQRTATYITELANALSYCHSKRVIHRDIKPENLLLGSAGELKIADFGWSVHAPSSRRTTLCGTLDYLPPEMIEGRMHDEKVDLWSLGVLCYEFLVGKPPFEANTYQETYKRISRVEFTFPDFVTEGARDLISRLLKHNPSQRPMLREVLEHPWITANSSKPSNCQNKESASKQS

[2] = molecular target: Glycogen synthase kinase-3 beta (Homo sapiens) (UniProt P49841); experiment: Inhibition of human GSK3-beta at 1 uM assessed as residual enzyme activity
[3] = molecular target: Cyclin-dependent kinase 1/cyclin B1 (Homo sapiens) (UniProt P06493+P14635); experiment: Inhibition of human CDK1/cyclin B at 1 uM assessed as residual enzyme activity
[4] = molecular target: Hepatocyte growth factor receptor (Homo sapiens) (UniProt P08581); experiment: Inhibition of human Met at 1 uM assessed as residual enzyme activity
Aurora kinase B [5] = molecular target: T2, Aurora kinase B (Homo sapiens, UniProt Q96GD4); experiment: Inhibition of Aurora B in human HCT116 cells assessed as complete loss of phospho-histone H3 staining by immunofluorescence assay
T2 sequence (Q96GD4 whole entry): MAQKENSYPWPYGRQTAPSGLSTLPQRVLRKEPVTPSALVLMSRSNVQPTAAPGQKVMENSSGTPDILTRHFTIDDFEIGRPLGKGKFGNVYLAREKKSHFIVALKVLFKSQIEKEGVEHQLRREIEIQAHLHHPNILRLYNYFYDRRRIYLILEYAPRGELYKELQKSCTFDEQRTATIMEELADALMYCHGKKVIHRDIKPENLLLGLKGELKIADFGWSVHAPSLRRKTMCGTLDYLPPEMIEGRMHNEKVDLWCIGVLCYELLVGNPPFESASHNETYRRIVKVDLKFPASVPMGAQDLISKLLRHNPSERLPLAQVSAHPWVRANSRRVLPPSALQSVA

Aurora kinase A [6] = molecular target: T1, Aurora kinase A; experiment: Inhibition of Aurora A in human HCT116 cells assessed as complete loss of phospho-Aurora A staining in centrosomes by immunofluorescence assay; format: cell-based, HCT-116
[7] = molecular target: T3, Cyclin-dependent kinase 2 (Homo sapiens, UniProt P24941); experiment: Inhibition of human CDK2/cyclin E at 1 uM assessed as residual enzyme activity
[8] = molecular target: Proto-oncogene tyrosine-protein kinase Src (Homo sapiens) (UniProt P12931); experiment: Inhibition of human c-SRC at 1 uM assessed as residual enzyme activity
[9] = molecular target: T3, Cyclin-dependent kinase 2; experiment: Inhibition of CDK2/cyclin A
[10] = molecular target: Fibroblast growth factor receptor 3 (Homo sapiens) (UniProt P22607); experiment: Inhibition of human FGFR3 at 1 uM assessed as residual enzyme activity
[11] = molecular target: Mitogen-activated protein kinase 8 (Homo sapiens) (UniProt P45983); experiment: Inhibition of human JNK1alpha1 at 1 uM assessed as residual enzyme activity
[12] = molecular target: Aurora kinase A (Homo sapiens) (UniProt O14965); experiment: Inhibition of human Aurora A at 1 uM assessed as residual enzyme activity
HCT-116 = experiment: Antiproliferative activity against human HCT116 cells after 4 days by celltiter assay; format: functional, cell-based; conditions: HCT-116, 96 h
[13] = molecular target: BDNF/NT-3 growth factors receptor (Homo sapiens) (UniProt Q16620); experiment: Inhibition of human TrkB at 1 uM assessed as residual enzyme activity
[14] = molecular target: Casein kinase II (Homo sapiens) (UniProt P67870+P68400+P19784); experiment: Inhibition of human CK2 at 1 uM assessed as residual enzyme activity; format: protein-complex assay
Aurora kinase B [15] = molecular target: T2, Aurora kinase B; experiment: Inhibition of N-terminal flag-tagged Aurora B expressed in Escherichia coli BL21-DE3 by ELISA
Aurora kinase B [16] = molecular target: T2, Aurora kinase B; experiment: Inhibition of Aurora B in human HT29 cells assessed as complete loss of phospho-histone H3 staining by immunofluorescence assay; format: cell-based, HT-29
Method in brief: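 Immunofluorescence for phospho-S10 histone H3 in HCT116 or HT29 cells, scored visually. Value taken as the lowest inhibitor concentration giving complete loss of staining, so it lies above the IC50. Units µM.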

[17] = molecular target: Dual specificity mitogen-activated protein kinase kinase 1 (Homo sapiens) (UniProt Q02750); experiment: Inhibition of human MEK1 at 1 uM assessed as residual enzyme activity
Sequence of Dual specificity mitogen-activated protein kinase kinase 1 (Homo sapiens) (Q02750 whole entry): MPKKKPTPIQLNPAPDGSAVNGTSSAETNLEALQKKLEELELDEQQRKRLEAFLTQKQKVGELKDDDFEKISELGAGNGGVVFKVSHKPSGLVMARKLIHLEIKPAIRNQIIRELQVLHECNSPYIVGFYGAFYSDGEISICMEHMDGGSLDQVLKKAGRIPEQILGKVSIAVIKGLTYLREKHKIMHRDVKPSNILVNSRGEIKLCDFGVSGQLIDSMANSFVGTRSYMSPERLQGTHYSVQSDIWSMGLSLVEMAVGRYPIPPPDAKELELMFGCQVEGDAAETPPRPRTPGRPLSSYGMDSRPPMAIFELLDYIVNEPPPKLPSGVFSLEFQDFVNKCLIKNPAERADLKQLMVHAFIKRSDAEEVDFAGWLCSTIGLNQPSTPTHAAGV

[18] = molecular target: Tyrosine-protein kinase ZAP-70 (Homo sapiens) (UniProt P43403); experiment: Inhibition of human ZAP-70 at 1 uM assessed as residual enzyme activity
Sequence of Tyrosine-protein kinase ZAP-70 (Homo sapiens) (P43403 whole entry): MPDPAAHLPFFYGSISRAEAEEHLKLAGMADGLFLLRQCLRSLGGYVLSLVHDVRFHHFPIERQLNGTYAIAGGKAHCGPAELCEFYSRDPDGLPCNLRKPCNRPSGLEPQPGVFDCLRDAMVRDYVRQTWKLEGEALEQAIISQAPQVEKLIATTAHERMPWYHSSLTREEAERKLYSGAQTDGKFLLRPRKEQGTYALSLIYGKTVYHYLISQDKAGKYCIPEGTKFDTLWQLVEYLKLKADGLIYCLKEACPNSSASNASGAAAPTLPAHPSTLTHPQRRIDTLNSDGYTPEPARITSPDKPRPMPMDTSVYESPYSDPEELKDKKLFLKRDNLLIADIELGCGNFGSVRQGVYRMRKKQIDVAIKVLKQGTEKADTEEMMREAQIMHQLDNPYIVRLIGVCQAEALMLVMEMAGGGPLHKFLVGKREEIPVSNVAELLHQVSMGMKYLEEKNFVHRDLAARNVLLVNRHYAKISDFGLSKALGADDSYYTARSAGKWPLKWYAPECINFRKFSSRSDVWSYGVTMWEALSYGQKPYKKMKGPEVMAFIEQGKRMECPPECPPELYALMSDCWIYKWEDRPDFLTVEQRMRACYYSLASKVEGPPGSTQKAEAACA

[19] = molecular target: Platelet-derived growth factor receptor beta (Homo sapiens) (UniProt P09619); experiment: Inhibition of human PDGFRbeta at 1 uM assessed as residual enzyme activity
[20] = molecular target: RAC-beta serine/threonine-protein kinase (Homo sapiens) (UniProt P31751); experiment: Inhibition of human PKBbeta at 1 uM assessed as residual enzyme activity
[21] = molecular target: Epidermal growth factor receptor (Homo sapiens) (UniProt P00533); experiment: Inhibition of human EGFR at 1 uM assessed as residual enzyme activity
[22] = molecular target: RAC-alpha serine/threonine-protein kinase (Homo sapiens) (UniProt P31749); experiment: Inhibition of human PKBalpha at 1 uM assessed as residual enzyme activity
Sequence of RAC-alpha serine/threonine-protein kinase (Homo sapiens) (P31749 whole entry): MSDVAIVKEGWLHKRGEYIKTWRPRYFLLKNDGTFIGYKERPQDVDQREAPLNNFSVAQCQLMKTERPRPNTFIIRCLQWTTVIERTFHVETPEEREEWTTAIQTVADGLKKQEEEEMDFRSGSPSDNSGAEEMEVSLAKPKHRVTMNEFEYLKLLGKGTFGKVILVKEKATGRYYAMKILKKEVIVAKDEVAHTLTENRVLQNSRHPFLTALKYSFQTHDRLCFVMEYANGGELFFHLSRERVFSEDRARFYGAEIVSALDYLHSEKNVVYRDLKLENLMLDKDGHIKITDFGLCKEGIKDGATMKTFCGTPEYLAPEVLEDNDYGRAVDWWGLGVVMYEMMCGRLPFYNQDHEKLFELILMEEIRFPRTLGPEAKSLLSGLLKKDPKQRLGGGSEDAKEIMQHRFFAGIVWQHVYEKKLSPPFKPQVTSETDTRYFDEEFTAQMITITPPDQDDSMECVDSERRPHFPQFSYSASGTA

[23] = molecular target: Ribosomal protein S6 kinase beta-1 (Homo sapiens) (UniProt P23443); experiment: Inhibition of human p70S6K at 1 uM assessed as residual enzyme activity
[24] = molecular target: RAF proto-oncogene serine/threonine-protein kinase (Homo sapiens) (UniProt P04049); experiment: Inhibition of human c-RAF at 1 uM assessed as residual enzyme activity
[25] = molecular target: Proto-oncogene tyrosine-protein kinase receptor Ret (Homo sapiens) (UniProt P07949); experiment: Inhibition of human Ret at 1 uM assessed as residual enzyme activity
Sequence of Proto-oncogene tyrosine-protein kinase receptor Ret (Homo sapiens) (P07949 whole entry): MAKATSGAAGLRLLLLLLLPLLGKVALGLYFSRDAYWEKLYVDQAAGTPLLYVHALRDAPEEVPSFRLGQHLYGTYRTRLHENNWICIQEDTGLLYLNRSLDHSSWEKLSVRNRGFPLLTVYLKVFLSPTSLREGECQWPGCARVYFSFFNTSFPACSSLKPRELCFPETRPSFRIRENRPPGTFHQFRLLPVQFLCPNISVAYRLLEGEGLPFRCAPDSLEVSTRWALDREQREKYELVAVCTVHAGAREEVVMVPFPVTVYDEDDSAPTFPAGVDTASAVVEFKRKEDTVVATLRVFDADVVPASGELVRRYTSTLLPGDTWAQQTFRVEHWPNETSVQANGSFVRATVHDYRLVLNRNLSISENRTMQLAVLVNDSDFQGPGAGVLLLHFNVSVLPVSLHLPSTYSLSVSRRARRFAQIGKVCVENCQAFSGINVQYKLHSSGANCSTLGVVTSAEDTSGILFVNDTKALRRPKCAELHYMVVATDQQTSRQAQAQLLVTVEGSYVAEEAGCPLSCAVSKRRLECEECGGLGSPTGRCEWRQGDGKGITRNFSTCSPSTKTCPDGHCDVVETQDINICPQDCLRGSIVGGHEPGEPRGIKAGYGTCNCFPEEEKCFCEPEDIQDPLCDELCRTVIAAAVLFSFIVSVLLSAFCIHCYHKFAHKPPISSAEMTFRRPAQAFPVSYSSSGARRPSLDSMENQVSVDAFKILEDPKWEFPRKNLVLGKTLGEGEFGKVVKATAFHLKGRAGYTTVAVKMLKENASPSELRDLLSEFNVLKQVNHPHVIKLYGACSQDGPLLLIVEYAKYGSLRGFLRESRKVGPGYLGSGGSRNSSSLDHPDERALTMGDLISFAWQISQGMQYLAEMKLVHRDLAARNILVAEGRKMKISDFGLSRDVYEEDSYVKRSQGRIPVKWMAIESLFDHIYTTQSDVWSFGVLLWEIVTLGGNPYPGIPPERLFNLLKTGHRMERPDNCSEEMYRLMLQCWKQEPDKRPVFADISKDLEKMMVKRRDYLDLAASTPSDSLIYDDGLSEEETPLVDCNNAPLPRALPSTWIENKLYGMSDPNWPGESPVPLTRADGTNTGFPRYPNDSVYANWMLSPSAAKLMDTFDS

[26] = molecular target: Tyrosine-protein kinase Lck (Homo sapiens) (UniProt P06239); experiment: Inhibition of human Lck at 1 uM assessed as residual enzyme activity
[27] = molecular target: Tyrosine-protein kinase CSK (Homo sapiens) (UniProt P41240); experiment: Inhibition of human CSK at 1 uM assessed as residual enzyme activity
Sequence of Tyrosine-protein kinase CSK (Homo sapiens) (P41240 2-450 limits assumed): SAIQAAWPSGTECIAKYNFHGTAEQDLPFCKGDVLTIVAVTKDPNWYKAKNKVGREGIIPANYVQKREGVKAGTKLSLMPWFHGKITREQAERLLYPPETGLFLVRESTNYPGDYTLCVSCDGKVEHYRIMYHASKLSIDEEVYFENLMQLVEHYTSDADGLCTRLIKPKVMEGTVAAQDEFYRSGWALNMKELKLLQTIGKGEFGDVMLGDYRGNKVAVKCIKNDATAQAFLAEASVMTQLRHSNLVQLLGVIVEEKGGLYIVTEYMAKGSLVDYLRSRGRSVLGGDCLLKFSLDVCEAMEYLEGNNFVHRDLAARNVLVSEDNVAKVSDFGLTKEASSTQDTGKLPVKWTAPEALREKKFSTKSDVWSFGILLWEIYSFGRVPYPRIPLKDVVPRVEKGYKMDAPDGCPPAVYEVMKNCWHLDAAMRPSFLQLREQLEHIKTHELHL

[28] = molecular target: Serine/threonine-protein kinase Chk1 (Homo sapiens) (UniProt O14757); experiment: Inhibition of human CHK1 at 1 uM assessed as residual enzyme activity
[29] = molecular target: Insulin receptor (Homo sapiens) (UniProt P06213); experiment: Inhibition of human insulin receptor at 1 uM assessed as residual enzyme activity
[30] = molecular target: Tyrosine-protein kinase receptor UFO (Homo sapiens) (UniProt P30530); experiment: Inhibition of human Axl at 1 uM assessed as residual enzyme activity
[31] = molecular target: RAC-gamma serine/threonine-protein kinase (Homo sapiens) (UniProt Q9Y243); experiment: Inhibition of human PKBgamma at 1 uM assessed as residual enzyme activity
Sequence of RAC-gamma serine/threonine-protein kinase (Homo sapiens) (Q9Y243 whole entry): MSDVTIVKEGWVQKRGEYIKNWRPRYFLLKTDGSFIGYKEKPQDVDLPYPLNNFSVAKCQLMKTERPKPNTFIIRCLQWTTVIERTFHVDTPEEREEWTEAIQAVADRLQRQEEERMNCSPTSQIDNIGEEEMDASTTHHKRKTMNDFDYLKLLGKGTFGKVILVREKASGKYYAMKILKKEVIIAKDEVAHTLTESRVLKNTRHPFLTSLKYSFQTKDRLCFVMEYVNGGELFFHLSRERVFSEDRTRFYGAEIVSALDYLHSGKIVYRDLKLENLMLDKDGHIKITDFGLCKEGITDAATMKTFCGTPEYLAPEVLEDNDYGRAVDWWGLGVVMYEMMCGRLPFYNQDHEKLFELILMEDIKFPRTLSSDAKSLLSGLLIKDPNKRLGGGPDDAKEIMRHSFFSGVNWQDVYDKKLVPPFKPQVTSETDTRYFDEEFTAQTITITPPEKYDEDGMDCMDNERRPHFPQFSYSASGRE

[32] = molecular target: Tyrosine-protein kinase ABL1 (Mus musculus) (UniProt P00520); experiment: Inhibition of mouse ABL at 1 uM assessed as residual enzyme activity
Sequence of Tyrosine-protein kinase ABL1 (Mus musculus) (P00520 whole entry): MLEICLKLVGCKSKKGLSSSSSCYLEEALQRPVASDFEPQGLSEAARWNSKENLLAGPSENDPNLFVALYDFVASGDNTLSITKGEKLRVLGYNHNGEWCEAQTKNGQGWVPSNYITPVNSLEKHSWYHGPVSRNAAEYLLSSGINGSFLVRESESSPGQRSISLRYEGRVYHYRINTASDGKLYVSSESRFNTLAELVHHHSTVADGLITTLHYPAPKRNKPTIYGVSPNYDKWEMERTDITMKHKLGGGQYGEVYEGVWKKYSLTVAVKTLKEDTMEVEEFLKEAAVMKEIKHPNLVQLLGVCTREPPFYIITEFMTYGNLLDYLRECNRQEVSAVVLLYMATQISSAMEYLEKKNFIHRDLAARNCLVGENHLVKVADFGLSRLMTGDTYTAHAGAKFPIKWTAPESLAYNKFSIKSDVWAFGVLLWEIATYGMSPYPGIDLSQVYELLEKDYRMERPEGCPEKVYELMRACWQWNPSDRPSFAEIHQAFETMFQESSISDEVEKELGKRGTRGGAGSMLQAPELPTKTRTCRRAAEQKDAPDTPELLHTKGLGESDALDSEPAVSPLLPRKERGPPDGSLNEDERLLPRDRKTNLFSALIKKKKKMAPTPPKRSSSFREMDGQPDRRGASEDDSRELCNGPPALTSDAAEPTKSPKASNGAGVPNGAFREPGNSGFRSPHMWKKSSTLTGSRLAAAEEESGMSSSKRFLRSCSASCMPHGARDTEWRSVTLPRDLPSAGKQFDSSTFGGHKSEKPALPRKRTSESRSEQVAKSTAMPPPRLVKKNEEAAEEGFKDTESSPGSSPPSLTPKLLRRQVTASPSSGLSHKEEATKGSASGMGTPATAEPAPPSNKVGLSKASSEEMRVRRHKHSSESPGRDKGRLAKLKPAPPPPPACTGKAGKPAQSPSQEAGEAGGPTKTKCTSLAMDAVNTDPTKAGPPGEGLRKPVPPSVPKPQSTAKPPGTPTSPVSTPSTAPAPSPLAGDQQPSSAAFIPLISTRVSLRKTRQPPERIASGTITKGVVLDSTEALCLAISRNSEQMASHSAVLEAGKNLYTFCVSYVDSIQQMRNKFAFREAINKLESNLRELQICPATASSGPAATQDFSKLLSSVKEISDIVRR

[33] = molecular target: Ephrin type-B receptor 2 (Homo sapiens) (UniProt P29323); experiment: Inhibition of human EphB2 at 1 uM assessed as residual enzyme activity
[34] = molecular target: Receptor-type tyrosine-protein kinase FLT3 (Homo sapiens) (UniProt P36888); experiment: Inhibition of human Flt3 at 1 uM assessed as residual enzyme activity
[35] = molecular target: Tyrosine-protein kinase ABL2 (Mus musculus) (UniProt Q4JIM5); experiment: Inhibition of mouse ARG at 1 uM assessed as residual enzyme activity
HT-29 = experiment: Antiproliferative activity against human HT-29 cells after 4 days by celltiter assay; format: functional, cell-based; conditions: HT-29, 96 h
Homo sapiens = species on record: Homo sapiens; experiment: Inhibition of human PKA at 1 uM assessed as residual enzyme activity

## COc1ccc(Nc2nc(Nc3ccc(O)cc3)ncc2F)cc1
Aurora kinase A [1]
  IC50: 78 nM

## Cc1ccccc1Nc1nc(Nc2ccc(O)cc2)ncc1F
Aurora kinase A [1]
  IC50: 67 nM

## CCc1cnc(Nc2ccc(O)cc2)nc1Nc1ccc(O)cc1
Aurora kinase A [1]
  IC50: 150 nM

## CN(C)C(=O)c1ccc(Nc2nc(Nc3ccc(O)cc3)ncc2F)cc1
Aurora kinase A [1]
  IC50: 640 nM

## Fc1ccc(Nc2ncc(F)c(Nc3ccc(F)cc3)n2)cc1
Aurora kinase A [1]
  IC50: 200 nM

## Cc1cccc(Nc2nc(Nc3ccc(O)cc3)ncc2F)c1
Aurora kinase A [1]
  IC50: 180 nM

## Cc1cc(Nc2ccc(O)cc2)nc(Nc2ccc(O)cc2)n1
Aurora kinase A [1]
  IC50: > 17000 nM

## Oc1ccc(Nc2cc(Cl)nc(Nc3ccc(O)cc3)n2)cc1
Aurora kinase A [1]
  IC50: > 17000 nM

## Cc1ccc(Nc2nc(Nc3ccc(O)cc3)ncc2F)cc1
Aurora kinase A [1]
  IC50: 75 nM

## Cc1cccc(NC(=O)c2ccc(Nc3nc(Nc4ccc(O)cc4)ncc3F)cc2)c1
Aurora kinase A [1]
  IC50: 50 nM

## O=C(Nc1ccc(Cl)cc1)c1ccc(Nc2nc(Nc3ccc(O)cc3)ncc2F)cc1
Aurora kinase A [1]
  IC50: 64 nM

## O=C(Nc1ccccc1Cl)c1ccc(Nc2nc(Nc3ccc(O)cc3)ncc2F)cc1
[2]
  Activity: 90%
[3]
  Activity: 60%
[4]
  Activity: 57%
Aurora kinase B [5]
  IC50: > 25000 nM
Aurora kinase A [6]
  IC50: 5000 nM
[7]
  Activity: 44%
[8]
  Activity: 66%
[9]
  IC50: 3200 nM
[10]
  Activity: 40%
[11]
  Activity: 31%
[12]
  Activity: 1%
Aurora kinase A [1]
  IC50: 10 nM
HCT-116
  IC50: 870 nM
[13]
  Activity: 76%
[14]
  Activity: 88%
Aurora kinase B [15]
  IC50: 1900 nM
Aurora kinase B [16]
  IC50: > 30000 nM
[17]
  Activity: 103%
[18]
  Activity: 100%
[19]
  Activity: 111%
[20]
  Activity: 103%
[21]
  Activity: 54%
[22]
  Activity: 96%
[23]
  Activity: 25%
[24]
  Activity: 64%
[25]
  Activity: 7%
[26]
  Activity: 42%
[27]
  Activity: 100%
[28]
  Activity: 82%
[29]
  Activity: 102%
[30]
  Activity: 54%
[31]
  Activity: 91%
[32]
  Activity: 76%
[33]
  Activity: 104%
[34]
  Activity: 6%
[35]
  Activity: 57%
HT-29
  IC50: 17000 nM
Homo sapiens
  Activity: 87%

## O=C(O)c1ccc(Nc2ncc3c(n2)-c2ccc(Cl)cc2C(c2c(F)cccc2F)=NC3)cc1 [MLN-8054]
HCT-116
  IC50: 100 nM
HT-29
  IC50: 150 nM

## Oc1ccc(Nc2ncc(Cl)c(Nc3ccc(O)cc3)n2)cc1
Aurora kinase A [1]
  IC50: 8 nM

## O=C(Nc1cccc(Cl)c1)c1ccc(Nc2nc(Nc3ccc(O)cc3)ncc2F)cc1
Aurora kinase A [1]
  IC50: 140 nM

## CCCc1cnc(Nc2ccc(O)cc2)nc1Nc1ccc(O)cc1
Aurora kinase A [1]
  IC50: 11000 nM

## Oc1ccc(Nc2ncc(C(F)(F)F)c(Nc3ccc(O)cc3)n2)cc1
Aurora kinase A [1]
  IC50: 14 nM

## O=C(Nc1cccc(F)c1)c1ccc(Nc2nc(Nc3ccc(O)cc3)ncc2F)cc1
Aurora kinase A [1]
  IC50: 59 nM

## N#Cc1cnc(Nc2ccc(O)cc2)nc1Nc1ccc(O)cc1
Aurora kinase A [1]
  IC50: 23 nM

## CCCNC(=O)c1ccc(Nc2nc(Nc3ccc(O)cc3)ncc2F)cc1
Aurora kinase A [1]
  IC50: 49 nM

## O=C(Nc1cccc(O)c1)c1ccc(Nc2nc(Nc3ccc(O)cc3)ncc2F)cc1
Aurora kinase A [1]
  IC50: 19 nM

## COc1cccc(Nc2nc(Nc3ccc(O)cc3)ncc2F)c1
Aurora kinase A [1]
  IC50: 260 nM

## COc1ccc(NC(=O)c2ccc(Nc3nc(Nc4ccc(O)cc4)ncc3F)cc2)cc1
Aurora kinase A [1]
  IC50: 14 nM
